Hit rate of the full screen: of about 2,500 compounds, about 1,200 (48%) were called active.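 The calls were made as follows: active = mean activation above the low control average plus 3 SD, as set in the primary screen (cut at about 12% in these data); inactive = the rest.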 The set was probably picked from earlier hits. The list shows a part of the results.

Data on 93 molecules can be found in PubChem BioAssay AID504383 (The Scripps Research Institute Molecular Screening Center, 2011).

The assay concerns the target Troponin I, cardiac muscle (Homo sapiens) + Troponin T, cardiac muscle (Homo sapiens) + Troponin C, slow skeletal and cardiac muscles (Homo sapiens) (UniProt P19429+P45379+P63316). The experiment in a line: calcium sensitizers of cardiac thin filaments – biochemical, IANBD-TnC fluorescence, triplicate, confirmation (AID 504383).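 Also: 0% = DMSO at 0.472 mM calcium and 100% = DMSO at 2.9 mM calcium.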 The settings on record: IANBD-labeled cardiac RTF, Ca2+ sensitivity fluorescence; at 7.2 µM; active compounds read high; scaled from EC20 to saturating calcium; tested at EC20 calcium, 0.472 mM. In a few lines:
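material = labelled regulated thin filaments | probe or stimulus = Ca2+ 0.472 mM, EC20 level | dosing = single nominal compound dose of 7.2 µM | schedule = 15 min at 25 °C | signal = fluorescence intensity of labelled filaments | evaluation = fluorescence gain scaled between EC20 and EC100 calcium controls | benchmarks = low control EC20 calcium, high control EC100 calcium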
With `O=C1/C(=C/c2cccc(F)c2)Oc2cc(O)ccc21`, the activation was 5.33% (inactive).
For the molecule `COc1ccc2c(c1)c(/C=C/c1cc[n+](C)cc1)cn2C`, the activation was 4.1% (inactive).
Take `Cc1cc(C)nc(NS(=O)(=O)c2ccc(NC(=O)CSc3nc4ccccc4[nH]3)cc2)n1`: the activation is 8.08% (inactive).
Regarding `CCOC(=O)c1c(=O)n(O)c2ccc(OC)cc2[n+]1[O-]`, the activation was 8.7% (inactive).
Regarding `C=C(C)c1cccc(C(C)(C)NC(=O)Nc2cccnc2)c1`, the activation was 15.5% (active).
As for `CCOC(=O)C1=C(C)N=c2s/c(=C/c3ccc(OCC(=O)O)cc3)c(=O)n2C1c1ccc(SC)cc1` (stereo not drawn), the activation is 5.43% (inactive).
Turning to `CC1=C(C(=O)N(C)C)C(c2ccc(C)s2)NC(=S)N1` (stereo not drawn), the activation was 0.74% (inactive).
Regarding `O=C(c1ccc(Nc2cccc(C(F)(F)F)c2)nc1)N1CCCC1`, the activation is 168% (active).
To `CN(C)/C=C/C(=O)c1ccc(Br)s1` belongs 10.5% (inactive).
Consider `CCN(CC)c1ccc2cc(C(C)=O)c(=O)oc2c1`, for which the activation is 0.78% (inactive).
To `Cc1cc(/C=C2\NC(=S)N(C)C2=O)ccc1N1CCCC1` belongs 26.1% (active); to `Cc1cc([N+](=O)[O-])ccc1-c1ccc(/C=N/NC(=O)c2ccc(Br)o2)o1`, 7.92% (inactive); to `Nc1nc(SCc2cccc(Br)c2)n[nH]1`, 9.18% (inactive).
For `Cc1cc(S(=O)(=O)NC(C)C)ccc1OCC(=O)NCc1ccccc1`, the activation was 3.1% (inactive).
In the case of `CN(Cc1ccccc1)C(=O)N1CCOCC1`, the activation is 12.1% (active).
On to `CCC(CC)c1nnc(NC(=O)/C=C/c2ccco2)s1`, for which the activation is 18.8% (active).
In the case of `O=C1N(c2ccc(Cl)cc2)C(c2ccccc2)N2CCCN12` (stereo not drawn), the activation is 5.52% (inactive).
For the molecule `O=C(O)CCCN1C(=O)/C(=C/c2cn(-c3ccccc3)nc2-c2cccs2)SC1=S`, the activation is 150% (active).
As for `O=c1[nH][nH]c(C(F)(F)F)c1C=Nc1cccc(Cl)c1`, the activation is 60% (active).
As to `O=C1c2ccccc2C(=O)N1CC1=NCCc2ccccc21`, the activation is 11.2% (inactive).
Take `CCN1CCc2c(sc(NC(=O)Nc3ccc(Cl)c(Cl)c3)c2C(N)=O)C1`: the activation is -0.7% (inactive).
Regarding `CC(=O)Nc1cccc(C(=O)/C=C/c2ccc(N(C)C)cc2)c1`, the activation is 15.4% (active).
Turning to `Cn1c(=O)c(NCCO)c2c3c(cccc31)C(=O)c1ccccc1-2`, the activation was 4.78% (inactive).
Consider `COC(=O)c1ccccc1-c1c2ccc(=N)cc-2oc2cc(N)ccc12`, for which the activation was 9.11% (inactive).
Regarding `COc1ccc(-c2cc(C(F)(F)F)nc(S(=O)(=O)CCCC(=O)Nc3cc(C)on3)n2)cc1OC`, the activation is 16.4% (active).
For the molecule `COc1ccccc1N=Cc1c(C)c(C#N)c2[nH]c3ccccc3n2c1=O`, the activation is 1.91% (inactive).
As for `Cc1nccc(-c2cccc(N/N=C(\C#N)C(=O)c3ccccc3)c2)n1`, the activation was 6.06% (inactive).
For the molecule `Cc1cccc(N2C(=O)c3cccc4c(N(C)CCO)ccc(c34)C2=O)c1`, the activation was 6.7% (inactive).
Next, `O=C(/C=C/c1cn(CC(O)CN2CCCCC2)c2ccccc12)c1cccs1` (stereo not drawn): 55.5% (active); `Cn1cc(/C=C2\SC(=S)N(NC(=O)c3ccccc3)C2=O)c2ccccc21`: 40.9% (active).
Take `c1ccc2[nH]c3cc4ncnc4cc3nc2c1`: the activation was 27.5% (active).
On to `CC(C)/C=C1\CC/C(=C\c2ccc(N(C)C)cc2)C1=O`, for which the activation is 5.2% (inactive).
On to `COc1ccc(N/C=C2\C(=O)CCc3c2oc2cc(Cl)c(O)c(Cl)c32)cc1`, for which the activation was 47.7% (active).
Next, `CCC1(O)C(=O)OCc2c1cc1n(c2=O)Cc2cc3cc(O)ccc3nc2-1` (stereo not drawn): 16.1% (active); `Cc1cc2c(cc1S(=O)(=O)CCC(=O)NCCc1ccccc1)OCC(=O)N2`: 32.7% (active); `CC(C)c1ccc(N2C(=O)/C(=C/N(C)C)SC2=S)cc1`: 57.7% (active).
On to `COc1ccc(NC(=O)CNS(=O)(=O)c2cccs2)cc1`, for which the activation is 7.87% (inactive).
On to `CCN1CC=C2C(C#N)=C(N)C(C#N)(C#N)C(c3cc(Cl)ccc3Cl)C2C1` (stereo not drawn), for which the activation was 253% (active).
Regarding `CCN(CC(=O)Nc1ccccc1C(=O)NC1CC1)Cc1cccs1`, the activation was 89.2% (active).
Turning to `CC1=C/C(=C\C=C(C#N)C#N)N(C)c2ccccc21`, the activation is 8.37% (inactive).
For `COc1ccc(C2OC34CCCCC3C(C#N)(C#N)C2(C#N)C(=N)O4)cc1` (stereo not drawn), the activation is 5.98% (inactive).
Turning to `CCN(CC)c1ccc(/C=C(\C#N)C(=O)NCc2ccccc2)cc1`, the activation is 60.6% (active).
Turning to `COC(=O)c1ccc2c(c1)NC1=C(C(=O)CC(C)(C)C1)C(c1ccncc1)N2` (stereo not drawn), the activation is 9.24% (inactive).
For the molecule `CCN(CC)c1ccc(/C=C/C(=O)C2C(=O)C=C(C)OC2=O)cc1` (stereo not drawn), the activation is 3.69% (inactive).
To `NC(=O)C1(NC(=O)[C@@H]2CC3(CC(c4cccc(NC(=O)[C@@H]5CCC(=O)N5)c4)=NO3)CN2C(=O)c2ccccc2)CC1` (stereo partly drawn) belongs 9.17% (inactive); to `O=C(Nc1ccccc1)c1ccc(NCCc2ccccc2)c([N+](=O)[O-])c1`, 5.71% (inactive); to `CCN1C/C(=C/c2ccc(N3CCOCC3)cc2)C(=O)/C(=C/c2ccc(N3CCOCC3)cc2)C1`, 4.14% (inactive).
Take `COc1ccc(OC(C)C(=O)Nc2cccc(OC)c2)cc1` (stereo not drawn): the activation is 7.49% (inactive).
`CC1CCN(c2ccc3c(c2)S(=O)(=O)c2ccccc2C3=O)CC1`: the activation was 9.57% (inactive).
To `N#C/C(=C/c1ccc(N2CCOCC2)o1)c1nc2ccccc2[nH]1` belongs 11.4% (inactive); to `O=[N+]([O-])c1ccc(/C=C/C2=NN(c3ccccc3)C(c3ccco3)C2)cc1` (stereo not drawn), 31.7% (active).
In the case of `O=C1N/C(=C\c2ccc(N3CCOCC3)c(F)c2)C(=O)N1Cc1ccccc1`, the activation was 5.84% (inactive).
Turning to `COc1ccc2[nH]c3c(c2c1)CCNC3c1ccc([N+](=O)[O-])o1` (stereo not drawn), the activation was 2.79% (inactive).
`COc1ccc(C(=O)Nc2cc(C(C)=O)c(/C=C/N(C)C)oc2=O)cc1`: the activation was 30.3% (active).
Consider `CCC(C)[C@H](NC(=O)N1CCC(C)CC1)C(=O)OC` (stereo partly drawn), for which the activation is 11.1% (inactive).
As for `c1ccc(-c2nc(-c3ccco3)n3ccccc23)cc1`, the activation was 1.15% (inactive).
Next, `CC1C/C(=C/c2cccn2C)C(=O)/C(=C/c2cccn2C)C1` (stereo not drawn): 11.4% (inactive).
As for `CCOc1ccccc1N1CCN(CC(=O)N(CC(C)C)c2c(N)n(CC(C)C)c(=O)[nH]c2=O)CC1`, the activation was 35.3% (active).
In the case of `Cc1c(N=C2N=C(NC(=O)Nc3ccc(Cl)cc3)c3ccccc32)c(=O)n(-c2ccccc2)n1C`, the activation was 58.8% (active).
In the case of `COCCn1c(SCC(=O)Nc2ccc(NC(=O)c3ccco3)c(OC)c2)nc2ccccc2c1=O`, the activation was 14.4% (active).
On to `CC[n+]1c(/C=C/N(C)c2ccccc2)oc2ccccc21`, for which the activation was 0.87% (inactive).
Consider `O=C(C1=NN[C@@H]2C(=O)N(c3ccccc3C(F)(F)F)C(=O)[C@H]12)c1ccc2ccccc2n1`, for which the activation was 60.7% (active).
To `COc1cccc(/C(O)=C/c2nc3ccc(C(=O)NCCc4ccc(Cl)cc4)cc3[nH]c2=O)c1` belongs 6.19% (inactive); to `Cn1cccc1/C=C1\CCC/C(=C\c2cccn2C)C1=O`, 15.9% (active); to `COc1ccccc1NCC(=O)NC(=O)NC1CCCCC1`, 13.1% (active).
Take `COc1ccc2nc3ccccc3[n+]([O-])c2c1`: the activation is 13.1% (active).
Take `Cc1ccccc1-n1nnnc1SCC(C)C`: the activation is 103% (active).
On to `O=C1CSC(=S)N1c1ccc(O)cc1`, for which the activation is 4.53% (inactive).
Next, `CCCCCCNC(=O)C(C#N)c1nc2ccccc2nc1N1CCCC1` (stereo not drawn): 5.18% (inactive); `COc1ccccc1-c1nnc(SCc2nc3ccccc3s2)n1C`: 29.9% (active).
Consider `COc1ccc(/C=C2\CC/C(=C\c3ccc(OC)cc3OC)C2=O)c(OC)c1`, for which the activation is 50.4% (active).
As for `COc1ccc(N2CCN(S(=O)(=O)Cc3ccccc3)CC2)cc1`, the activation was 10.5% (inactive).
Consider `CN(C)C=Nc1c(Br)cc(Br)c2nonc12`, for which the activation was 31.3% (active).
Next, `COc1ccc(/C=C/C(=O)NC(=S)Nc2ccc(C(=O)O)cc2)cc1`: 55.3% (active); `C/C(=N\NC(=O)c1ccccc1)c1ccc(NC(=O)c2cccs2)cc1`: 3.16% (inactive); `CC(C)(C)c1cc[n+](-c2[nH]c(=O)sc2/C=N/NC([S-])=Nc2ccccc2)cc1`: 5.34% (inactive).
For the molecule `CCN1/C(=C/c2ccc3cc(C)ccc3[n+]2CC)Sc2ccc3sccc3c21`, the activation is 11.7% (active).
For `c1ccc(Nc2nc3ccccc3n3cnnc23)cc1`, the activation was 10.4% (inactive).
Next, `COc1ccc(NC(=O)Nc2cccnc2)c(OC)c1`: 5.8% (inactive).
With `CCCC1OC23CCCCC2C(C#N)(C#N)C1(C#N)C(=N)O3` (stereo not drawn), the activation was 179% (active).
As to `COc1cc(OC)cc(C(=O)NCC(=O)OC2CCOC2=O)c1` (stereo not drawn), the activation is 17.4% (active).
Consider `CC(C)n1cnc2c(NCc3ccccc3)cc(N[C@H](C)CO)cc21`, for which the activation was -7.72% (inactive).
Regarding `Cc1cccc(N2CCN(C(=O)Cn3nc(Cc4ccncc4)c4ccccc4c3=O)CC2)c1C`, the activation was 25.3% (active).
`CN(C)c1ccc(/C=C/c2nc3ccccc3c(=O)[nH]2)cc1`: the activation was 9.5% (inactive).
Next, `COc1ccccc1N1C(=O)C2C(C(=O)c3ccccc3)=NN(c3ccccc3)C2C1=O` (stereo not drawn): 11.7% (active).
For the molecule `COc1cccc(C2CC(c3ccccc3)n3ncnc3N2)c1` (stereo not drawn), the activation was 19.8% (active).
To `CC1(C)CC(=O)C(CC2CCCCC2=O)C(=O)C1` (stereo not drawn) belongs 15.2% (active); to `COc1ccc(C2c3ccc(O)cc3Oc3ncn(Cc4ccco4)c(=N)c32)cc1` (stereo not drawn), 15.9% (active); to `Cn1ncc(N=Cc2c(O)ccc3ccccc23)c1C(=O)Nc1cccc(Cl)c1`, 8.95% (inactive).
`CC(C)(C)c1ccc(C(=O)NC(=S)Nc2ccc(N3CCOCC3)cc2)cc1`: the activation was 0.7% (inactive).
Turning to `COC(=O)c1c(=O)n(O)c2ccc(OC)cc2[n+]1[O-]`, the activation was 16.1% (active).
Next, `O=C(COc1ccccc1F)NC1CC1`: 66.3% (active).
Take `N#C/C(=C\c1ccc(N2CCOCC2)o1)C(=O)NCCc1ccccc1`: the activation was 43.7% (active).
